Bioassay records from PubChem.
Compounds with a hit are over-represented: about 1.1% of the library has one in this group of screens.
Biofilm kill mix = clotrimazole potentiators killing C. albicans biofilm, primary screen, 4-compound mixtures | C. albicans biofilm persisters + clotrimazole, fluorescence viability; primary screen in compound mixtures of four per well | inhibition, % at 7.6 µM | 0.02% of 120,000 active | AID 1242, 2008;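 active = inhibition above 30.3% in the primary screen of four-compound pools, then above 30% when the compound was retested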;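 note: compounds exposed to preformed 24 h biofilms for 48 h; 0% = untreated biofilm control and 100% = clotrimazole plus chlorhexidine kill blank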
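Incubation: 24 h biofilm formation, then 48 h compound exposure, 37 °C | Material: C. albicans biofilms | Buffer or medium: RPMI/MOPS medium, pH 7.0 | Measured by: 2-h Alamar Blue fluorescence, 535/590 nm excitation/emission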
FXIa inh = human FXIa protease inhibitors, primary screen, biochemical, 1536-well; Coagulation factor XI (Homo sapiens), P03951; purified FXIa, Boc-Glu-Ala-Arg-AMC fluorogenic substrate; inhibition, % at 5 µM; 0.14% of 220,000 active; AID 798, 2007;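 active = inhibition of at least 40%; inactive = inhibition below 40%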;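 note: fluorescence of freed AMC excited at 355 nm; 0% = enzyme without compound and 100% = no enzyme blank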
Furin inhibitor = human furin inhibitors, primary screen, biochemical, fluorescence intensity | 0.061% of 220,000 active | inhibition, % at 20 µM or 30 µM | P09958 | purified furin, fluorogenic substrate cleavage; in the data active = inhibition above about 25%
thrombin 1536 = human alpha-thrombin inhibitors, primary screen, counter-screen for coagulation protease inhibitor project, biochemical, 1536-well, fluorogenic AMC substrate; inhibition, % at 5 µM; 0.26% of 220,000 active; Boc-VPR-AMC fluorogenic substrate cleavage;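 active = inhibition at or above 40%; inactive = inhibition below 40%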;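 note: 0% = enzyme with no compound and 100% = wells without enzyme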
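System – human alpha-thrombin · Medium – pH 7.5 Tris (50 mM) with NaCl 150 mM, Tween 20 0.05% · Compound – single-point dosing at 5 µM, 0.2% DMSO · Incubation – enzyme reaction carried out at room temperature · Technique – fluorescence of released AMC, ex 355 nm, em 460 nm · Read-out basis – % inhibition of thrombin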
FXIIa inh = human FXIIa protease inhibitors, primary screen, biochemical, 1536-well. 0.3% of 220,000 active. Coagulation factor XII (Homo sapiens), P00748. inhibition, % at 5 µM. purified FXIIa, Boc-QGR-AMC fluorogenic substrate, 2 h; in the data active = inhibition above about 40%;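 note: 0% = enzyme with no compound and 100% = blank without enzyme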
hK5 inh = human KLK5 protease inhibitors, primary screen, biochemical, 1536-well; Kallikrein-5 (Homo sapiens), Q9Y337; recombinant hK5, fluorogenic AMC substrate cleavage; inhibition, % at 5 µM; 0.59% of 210,000 active; AID 873, 2007;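 active = inhibition of 40% or more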;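 note: 0% = enzyme controls without compound and 100% = no-enzyme blanks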
Target sequence (Q9Y337 67-293 limits assumed): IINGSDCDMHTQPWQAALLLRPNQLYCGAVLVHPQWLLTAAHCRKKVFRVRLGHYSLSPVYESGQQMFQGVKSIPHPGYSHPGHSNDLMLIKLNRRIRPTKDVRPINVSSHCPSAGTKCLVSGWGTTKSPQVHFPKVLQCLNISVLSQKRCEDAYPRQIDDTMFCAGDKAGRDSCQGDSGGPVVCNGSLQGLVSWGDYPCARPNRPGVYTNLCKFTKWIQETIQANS
The depositor's hits bear a star; . = not tested or not shown.

SMILES | Biofilm kill mix | FXIa inh | Furin inhibitor | thrombin 1536 | FXIIa inh | hK5 inh
O=C(Nc1ccc(Nc2ccccc2)cc1)c1ccc(Br)o1 | . | 4 | -11 | -18 | 0 | -2
CC1OC(O[C@H]2CC[C@]3(C)C4C=C[C@]56OC[C@@]7(CC[C@@H](C)[C@H](C)C75)[C@H](O)C[C@@]6(C)[C@]4(C)CC[C@H]3C2(C)C)C(OC2OC(CO)C(O)C(O)C2OC2OCC(O)C(O)C2O)C(O)C1O (some centres undefined) | 3 | 0 | -19 | 55* | 4 | 0
Cc1nc2c3c(sc2c(=O)[nH]1)NC(=O)CC3c1ccccc1Cl (centres undefined) | 2 | -1 | -11 | -2 | 1 | -1
CCOC(=O)CC1C(=O)NCCN1Cc1cccc(C(F)(F)F)c1 (centres undefined) | . | -8 | -26 | -7 | -4 | 40*
NNC(=O)CN1C(=O)Nc2ccc(Br)cc2C1c1ccccc1 (centres undefined) | 4 | 7 | -15 | 55* | 24 | 42*
COC(=O)NC1CSCC1OC(=O)CCN1C(=O)c2ccccc2C1=O (centres undefined) | . | 1 | -13 | 2 | 11 | -4
COC(=O)C1C(=O)/C(=C/N(C)C)C(=O)CC1(C)C (centres undefined) | 8 | -2 | 38* | -1 | 11 | -1
CCCCOC(=O)n1ccc(C(=O)Nc2ccccc2OC)n1 | . | 3 | -16 | 45* | 16 | 4
Cc1nc2c(cnn2-c2ccc(Cl)cc2)c(=O)n1-c1ccc(N2CCC(C)CC2)cc1 | . | 14 | -12 | 17 | 17 | 54*
Cc1cc(C)cc(-n2c(C)cc(C(=O)CSc3nnnn3C)c2C)c1 | . | -14 | -10 | 3 | 12 | 5
CC(=O)N(c1ccccc1)c1nc(/C=C/C(=O)O)cs1 | 4 | 2 | -30 | -1 | 13 | 6
O=C(Nc1ncnc2sc3c(c12)CCCCC3)c1ccc(F)cc1 | . | 14 | -9 | -2 | 47* | 6
Cc1nn(C)c(C)c1CN(C)C(=O)CCCC(=O)O | -2 | 21 | 25* | 2 | 34 | 1
Cc1nn(CCC(=O)O)c(C)c1C | . | 5 | -16 | 1 | 13 | 5
CC(=O)C1=C(C)OC(N)=C(C#N)C1c1ccncc1 (centres undefined) | . | -22 | -17 | -4 | 7 | 1
O=C(NCc1ccccc1F)c1ccc(S(=O)(=O)Nc2cccc(C(F)(F)F)c2)cc1 | 15 | -5 | -3 | -6 | 2 | -15
CSCCC(NC(=O)COc1cccc2ccccc12)C(=O)O (centres undefined) | 1 | 3 | -5 | 4 | 6 | 3
CSc1cccc(NC(=S)N2CCCN(Cc3ccccc3F)C2)c1 | 14 | -5 | -20 | 1 | 1 | -4
Nc1nc(-c2ccco2)nn1C(=O)c1cccnc1 | . | -6 | -20 | 64* | 28 | -10
O=C(O)COCC(=O)Nc1ccccc1-c1ccccc1 | 6 | 3 | -12 | 4 | 13 | 3
Cc1cc(C(C#N)c2ccccc2)n2ncnc2n1 (centres undefined) | . | -8 | -7 | -4 | 5 | -20
O=C(/C=C/c1ccncc1)c1ccc(NC(=O)c2ccccc2F)cc1 | 14 | -2 | -17 | -1 | 3 | -12
Clc1ccc(Cn2ncc3c(N4CCCC4)ncnc32)cc1 | . | 1 | -7 | 9 | 8 | 44*
Cc1cc(/C(N)=N/OC(=O)c2ccc(Cl)cc2)no1 | 16 | -6 | -23 | -2 | 8 | 44*
O=C(O)CCS(=O)(=O)c1ccccc1Cl | 9 | -4 | -30 | 0 | 4 | 0
SMILES | Biofilm kill mix | FXIa inh | Furin inhibitor | thrombin 1536 | FXIIa inh | hK5 inh
O=C(NCCCn1ccnc1)c1ccccc1NS(=O)(=O)c1ccc(F)c(F)c1 | . | 4 | -12 | 17 | -5 | 86*
C/C(=N\NC(=O)OC(C)(C)C)c1ccccc1Br | 0 | -7 | -1 | -8 | 6 | -3
COc1ccccc1C(=O)C1CCCN(Cc2cn[nH]c2C2CCCCC2)C1 (centres undefined) | 17 | 0 | -24 | -3 | 13 | .
CC(C)C(OC(=O)c1cccs1)C(=O)NCc1ccc2c(c1)OCO2 (centres undefined) | 25 | 31 | -11 | -5 | 57* | 24
O=C(Cn1c(=O)n(-c2ccc(F)cc2)c(=O)c2sccc21)NC1CCCCC1 | 5 | -1 | -39 | -10 | 6 | 7
CCOc1ccc(NC(=O)CS(=O)(=O)c2cn(CC)c3ccccc23)cc1 | . | 11 | -34 | 2 | 14 | -1
CCOC(=O)c1sc(NC(=O)CCSC)nc1C | . | 7 | -25 | 3 | 18 | 2
CCOC(=O)CNC(=O)Cc1ccc(OC)cc1 | 7 | 19 | 6 | 12 | 43* | 25
O=C(CN1C(=O)c2ccccc2C1=O)Nc1sc2c(c1C(=O)NCc1ccco1)CCCC2 | . | -1 | 29* | -5 | 4 | -11
Fc1ccc(Nc2ccc3ccccc3n2)c(F)c1 | 8 | 104* | 2 | 36 | 36 | 47*
Cc1nn2c(NCCCN(C)C)c3c(nc2c1-c1ccccc1)CCC3 | . | 3 | -2 | 68* | 3 | 56*
CCOC(=O)c1ccc(NC(=S)N(CCN2CCCCCC2)Cc2cccs2)cc1 | 13 | -1 | -30 | 0 | 13 | 1
O=[N+]([O-])c1ccc(O)c2ncccc12 | 32* | 8 | 21 | -1 | 9 | -57
O=C(O)c1ccccc1SCC(=O)N1CCOCC1 | 7 | 33 | -1 | 41* | 18 | 29
COc1ccc(NC(=O)c2nc3nc(C)cc(C(F)F)n3n2)cc1OC | . | -6 | -2 | -7 | 7 | -12
CCC(=O)Nc1ccc(C(=O)CSc2nc3ccccc3cc2CC)cc1 | . | 1 | -14 | 104* | 21 | 60*
NC(=O)c1c(N)sc2c1CCCCC2 | . | 11 | -4 | -3 | 28 | 4
COc1ccccc1-n1cnnc1SCC(=O)NCC1CCCO1 (centres undefined) | 16 | -5 | -29 | -1 | 1 | -22
CCN(CC)S(=O)(=O)c1cccc(-c2nnc(SC(C)C(=O)NCCC3=CCCCC3)o2)c1 (centres undefined) | . | -8 | -7 | -5 | -13 | 8
C=CCNc1cc(N2CCCC2)ccc1[N+](=O)[O-] | 37 | 3 | -7 | -3 | 10 | 3
COc1ccc(N2C(=O)[C@@H]3[C@H](C2=O)[C@H]2c4ccccc4C=CN2[C@@H]3C(=O)Nc2ccccc2)cc1 | . | 14 | -14 | 61* | 45* | 1
CCCOc1cccc(C(=O)N(Cc2ccco2)C2CCS(=O)(=O)C2)c1 (centres undefined) | . | 9 | -23 | 57* | 15 | 22
Cn1ncc(Cl)c1C(=O)Nc1cccc(Cl)c1 | -5 | 18 | 30* | 0 | 31 | -12
